TMEM16A inh – TMEM16A chloride channel inhibitors, primary screen, cell-based, HTS. 1.2% of 310,000 active. AID 588511, 2011. HEK293 TMEM16A/YFP iodide influx fluorescence, ionomycin. normalized B-score (activity score, 25-100; higher = stronger inhibition) at 10 µM;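 active = ratio plate-corrected score three or more library SD toward inhibition, starting fluorescence score within five deviations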;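 note: score derived from kinetic fluorescence span divided by baseline fluorescence per well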
Target sequence (Q8BHY3 whole entry, looked up): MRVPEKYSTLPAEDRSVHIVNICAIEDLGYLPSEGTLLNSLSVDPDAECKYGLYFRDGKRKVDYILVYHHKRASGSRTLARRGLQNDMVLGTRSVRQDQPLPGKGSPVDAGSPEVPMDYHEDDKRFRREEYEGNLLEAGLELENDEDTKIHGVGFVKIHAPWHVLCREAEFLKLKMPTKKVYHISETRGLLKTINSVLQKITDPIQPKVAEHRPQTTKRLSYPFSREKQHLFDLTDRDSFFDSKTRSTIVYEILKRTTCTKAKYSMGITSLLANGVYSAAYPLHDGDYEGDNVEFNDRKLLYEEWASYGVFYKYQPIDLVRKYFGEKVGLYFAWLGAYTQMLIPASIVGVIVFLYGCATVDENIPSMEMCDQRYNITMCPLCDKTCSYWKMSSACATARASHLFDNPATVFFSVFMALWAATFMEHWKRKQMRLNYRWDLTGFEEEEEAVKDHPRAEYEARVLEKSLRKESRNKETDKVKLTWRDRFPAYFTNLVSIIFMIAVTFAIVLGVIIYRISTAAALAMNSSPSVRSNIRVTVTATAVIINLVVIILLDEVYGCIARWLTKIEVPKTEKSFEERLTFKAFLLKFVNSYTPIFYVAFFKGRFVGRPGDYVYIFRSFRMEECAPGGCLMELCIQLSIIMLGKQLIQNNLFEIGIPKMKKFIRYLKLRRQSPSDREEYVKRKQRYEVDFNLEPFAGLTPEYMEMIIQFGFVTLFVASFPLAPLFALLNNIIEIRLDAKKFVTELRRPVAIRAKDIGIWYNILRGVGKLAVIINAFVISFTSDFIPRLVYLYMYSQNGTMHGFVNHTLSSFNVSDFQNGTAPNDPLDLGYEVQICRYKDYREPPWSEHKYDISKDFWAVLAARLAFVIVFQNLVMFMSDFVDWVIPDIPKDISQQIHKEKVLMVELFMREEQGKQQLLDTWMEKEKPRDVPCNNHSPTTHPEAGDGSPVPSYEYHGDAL
TAAR1 antagonist – human TAAR1 antagonists, primary screen, Fluo-8 calcium fluorescence, CHO RD-HGA16 cells | Trace amine-associated receptor 1 (Homo sapiens), Q96RJ0 | inhibition, % at 3 µM | 1.5% of 360,000 active | AID 624466, 2012 | antagonist;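 active = inhibition above a per-plate cutoff, the mean inhibition of test compounds on that plate plus 3 SD, cut at about 49% in these data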;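 note: 0% = DMSO plus EC80 beta-PEA response and 100% = DMSO alone without agonist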
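Test system: CHO RD-HGA16 cells bearing hTAAR1 | Reagent: β-PEA, EC80 | Compound dosing: 3 µM, single point | Schedule: Dye loading 75 min at 37 °C, then 30 min room temperature | Signal: Calcium fluorescence with Fluo-8 | Evaluation: Percent inhibition of PEA-evoked calcium signal, max/basal emission ratio | Control set: DMSO-only wells and EC80 β-PEA-stimulated wells | Repeats: Singlicate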
CRFBP-R2 agonist – agonists of CRF-BP/CRF-R2 complex, primary screen, cell-based, HEK293, calcium dye fluorescence, uHTS; CRF-binding protein / CRF receptor 2 complex (human); calcium dye fluorescence (FLIPR); percent of saturating CRF peptide response; activation, % at 13.2 µM; 0.46% of 350,000 active;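 active = activation of at least 50%, plus an integration ratio under a set limit after plate pattern correction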;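 note: plate controls were neutral control wells without compound for no effect and CRF at EC100 for full effect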
CRFBP-R2 block – antagonists of CRF-BP/CRF-R2 complex, primary screen, cell-based, HEK293, calcium dye fluorescence, uHTS | AID 588475, 2011 | CRF-induced calcium fluorescence | inhibition, % at 11.8 µM | 0.59% of 350,000 active;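 active = inhibition of the ligand-induced calcium signal above about 50% at the single tested concentration, limit read from the data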
TMEM16A act – TMEM16A chloride channel activators or potentiators, primary screen, cell-based, HTS | Anoctamin-1 (Mus musculus), Q8BHY3 | HEK293 TMEM16A/YFP-H148Q/I152L, iodide quench fluorescence; stronger effect = lower value | B-score at 10 µM | 0.3% of 340,000 active | AID 623877, 2012;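 active = fluorescence-ratio B-score plate-corrected deviation score at least 3 library SD below zero, with starting fluorescence score within 5 deviations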;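 note: channel opened by trigger with iodide after compound preincubation; score built on the fluorescence ratio of max minus min over baseline; more negative score means more quench and so TMEM16A activation or potentiation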
TAAR1 agonist – human TAAR1 agonists, primary screen, Fluo-8 calcium fluorescence, CHO RD-HGA16 cells; Trace amine-associated receptor 1 (Homo sapiens), Q96RJ0; 0.99% of 360,000 active; vehicle wells 0%, saturating PEA agonist 100%; activation, % at 3 µM;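 active = activation above the mean activation of all test compounds in the run plus 3 SD, cut at about 38% in these data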
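Test system: RD-HGA16 (CHO) cells co-expressing Gα16 and hTAAR1; dosing: one-point dosing at 3 µM (nominal); timing: 17-24 h seeding, 75 min 37 °C dye, 30 min RT; signal: kinetic Fluo-8 calcium fluorescence; read-out basis: % activation relative to PEA EC100 response; controls: DMSO and PEA EC100; replicates: n 1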
nonsel antag count – nonselective antagonists in TAAR1 counter-screen cells, counter-screen for hTAAR1 antagonist project, cell-based, fluorescence, calcium; shares compounds with TAAR1 antagonist; counterscreen cell line, antagonist mode; inhibition, % at 3 µM; 77% of 2,400 active; in the data active = inhibition above about 22%;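 note: CHO-Ga16 host cells stimulated with ATP at an EC80 level; 0% = agonist EC80 plus vehicle and 100% = vehicle without agonist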
TAAR1 ant conf – human TAAR1 antagonists, retest of hits, confirmation, cell-based, fluorescence; shares compounds with TAAR1 antagonist; TAAR1-expressing cells, fluorescence antagonist read-out; inhibition, % at 3 µM; 40% of 2,400 active; AID 651785, 2012; in the data active = inhibition above about 49%;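 note: CHO-Ga16 host cells challenged with agonist PEA near its EC80; 0% = agonist at EC80 plus vehicle and 100% = vehicle with no agonist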
Ga16 nonsel ag – calcium activation in Ga16-expressing cells, counter-screen for TAAR1 antagonist project, cell-based, fluorescence; activation, % at 3 µM; agonist counterscreen; shares compounds with TAAR1 antagonist; AID 651953, 2012; 18% of 2,400 active; in the data active = activation above about 12%;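 note: 0% = vehicle wells and 100% = saturating stimulus response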
TAAR1 ag count – TAAR1 activation by candidate antagonists – cell-based, fluorescence, counter-screen for TAAR1 antagonist project | 2% of 2,400 active | hTAAR1 cell line, agonist mode | activation, % at 3 µM | shares compounds with TAAR1 antagonist; in the data active = activation above about 37%;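 note: CHO cells stably expressing TAAR1 with calcium dye readout; 0% = DMSO vehicle and 100% = full agonist response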
* marks the source's active call; other numbers are inactive results; i = inactive; x = no result given. This is a sample that favours compounds with a hit; in the whole collection about 3.9% have one here.

SMILES	TMEM16A inh	TAAR1 antagonist	CRFBP-R2 agonist	CRFBP-R2 block	TMEM16A act	TAAR1 agonist	nonsel antag count	TAAR1 ant conf	Ga16 nonsel ag	TAAR1 ag count
COc1ccc(N2CCN(c3nc(Cl)nc(Nc4ccc(F)cc4)n3)CC2)cc1	i	78.4*	-1.0	-10.3	i	1.7	27.0*	50.9*	9.8	16.7
Cn1c(CNS(=O)(=O)c2ccc(Cl)cc2)n[nH]c1=S	i	-15.7	-0.2	-2.9	i	2.7	x	x	x	x
Cc1cc(-c2cc(NC(=O)Cc3c[nH]c4ccccc34)ccc2Nc2cccnc2)ccc1F	x	62.9*	x	x	x	9.4	26.8*	34.7	4.9	0.3
O=C(COC(=O)CCc1nc2ccccc2s1)Nc1nc(-c2ccccc2)cs1	i	55.1*	0.7	-10.1	i	4.1	33.0*	36.9	4.4	7.2
c1ccc(CCc2cn(C[C@H]3CC[C@@H]([C@@H]4CC[C@H](Cn5cc(CCc6ccccc6)nn5)O4)O3)nn2)cc1	i	56.9*	0.1	-2.4	i	26.4	31.8*	56.5*	12.9*	12.8
CC(C)N(Cc1nc(-c2ccc(Cl)cc2)no1)Cc1nccn1C	i	-12.5	45.0	-111.2	i	8.4	x	x	x	x
Cc1ccc(-c2cc(-c3ccc(F)cc3)c(C#N)c(N)n2)o1	i	57.0*	0.5	1.2	i	-0.7	16.9	35.3	-1.1	-2.2
Cc1ccc([C@@H]2CC=C(C(=O)O)[C@H](c3ccc(F)cc3)N2S(=O)(=O)c2ccc(C)cc2)cc1	i	11.2	2.2	14.9	i	0.4	x	x	x	x
CCCCCCn1nc(C(=O)OCC(=O)c2c(N)n(C)c(=O)n(C)c2=O)c2ccccc2c1=O	i	78.5*	-0.6	-15.2	i	5.6	35.9*	53.2*	9.2	8.0
COC(=O)c1c(-c2ccc(OC)cc2)oc2ccc(-c3cc(OC)c(OC)c(OC)c3)cc12	i	58.0*	1.7	9.9	i	7.4	14.1	31.6	3.0	8.9
CCN(CC)C(=O)c1[nH]cnc1C(=O)NCc1ccc(CNC(=O)OC(C)(C)C)cc1	x	13.3	-0.2	2.4	i	15.9	x	x	x	x
Cc1cc(/C=N/NC(N)=S)c(C)n1-c1ccc(Br)cc1	i	95.3*	-1.6	-4.8	i	1.9	15.4	92.2*	12.1*	16.7
CC1Oc2ccccc2N(Cc2ccc(F)cc2)C1=O (stereo unspecified)	i	3.3	-4.5	3.1	i	3.2	x	x	x	x
CCn1ncc(CN2CCC(Oc3cc(C(=O)NC4CC4)ccc3OC)CC2)c1C	i	3.4	2.4	12.3	i	0.4	x	x	x	x
COc1ccc2[nH]c(=O)c(CN(Cc3ccccc3OC)Cc3nnnn3CC3CCCO3)cc2c1 (stereo unspecified)	i	-13.3	-0.7	3.5	i	1.2	x	x	x	x
COc1ccc(OC)c(S(=O)(=O)N2CCCC2C(=O)NC(C)c2ccccc2)c1 (stereo unspecified)	i	-4.3	-0.1	-4.5	i	2.4	x	x	x	x
O=C(N/N=C/c1ccc(O)cc1O)c1ccncc1	i	10.2	1.7	-11.4	i	8.8	x	x	x	x
COc1cc(CCC(=O)OCC(=O)Nc2ccc(Br)cc2F)cc(OC)c1OC	i	-2.6	-0.7	6.0	i	0.0	x	x	x	x
O=c1c2ccccc2[nH]c(=S)n1CCCN1CCC(Cc2ccccc2)CC1	i	-31.9	-0.4	-15.2	i	8.6	x	x	x	x
COc1cccc(OC)c1C(=O)NC(=S)NNC(=O)[C@H]1C[C@@H]1c1ccccc1	i	12.9	-0.5	-1.7	i	0.5	x	x	x	x
C=CCNc1nc(N)c(C(=C(C#N)C#N)c2ccc(Br)cc2)s1	i	67.8*	1.2	-61.1	i	8.5	27.4*	61.5*	6.2	14.9
O=c1oc(C2(O)CCCCC2)cc2ccc(/C=C/c3ccc(F)cc3)cc12	x	63.2*	-0.2	-10.6	i	5.4	25.9*	24.0	3.7	3.6
O=C(Nc1nc2ccccc2c(=O)[nH]1)c1ccccc1SCc1ccccc1	i	50.1*	0.8	-9.7	i	7.8	30.6*	53.2*	6.4	6.7
Cc1cc(C)c(C)c(S(=O)(=O)N2CCN(C(=O)c3cc(=O)[nH]c4ccccc34)CC2)c1C	i	54.7*	0.2	-12.6	i	30.2	34.4*	55.5*	13.3*	13.3
O=C(CSc1nccn1-c1ccc(F)cc1)NCc1ccc2c(c1)OCO2	i	6.7	-2.5	10.0	i	10.1	x	x	x	x
SMILES	TMEM16A inh	TAAR1 antagonist	CRFBP-R2 agonist	CRFBP-R2 block	TMEM16A act	TAAR1 agonist	nonsel antag count	TAAR1 ant conf	Ga16 nonsel ag	TAAR1 ag count
O=C(NCc1ccco1)c1cccc(Nc2nc3ccc(Br)cc3[nH]2)c1	i	55.5*	-2.5	10.6	i	17.5	23.6*	27.1	5.0	11.9
CCC/C(C#Cc1cc(OC)cc(OC)c1)=C1/c2ccccc2C(=O)N1c1ccccc1	x	1.4	1.4	6.7	i	-0.3	x	x	x	x
O=[N+]([O-])c1ccc(Cl)c(NC(=S)N2CCCC2)c1	i	-3.9	-3.0	12.5	i	-0.3	x	x	x	x
O=C(NCCc1ccccc1)c1ccc2c(c1)S(=O)(=O)c1ccccc1C2=O	i	51.7*	-1.6	-7.1	i	16.4	20.9	46.1	7.0	5.7
O=C(NCc1ccc(F)cc1)c1ccc2c(c1)S(=O)(=O)c1ccccc1C2=O	i	51.9*	-2.6	5.1	i	19.1	24.8*	40.4	7.2	13.4
Cc1ccc(OCCn2cnc3cc([N+](=O)[O-])ccc3c2=O)cc1	i	78.2*	0.4	6.5	i	11.2	31.2*	51.4*	9.3	6.7
O=C(NCCc1ccc(F)cc1)c1cccc(NC(=O)c2ccccc2)c1	i	60.9*	1.4	2.6	i	14.0	33.5*	50.8*	8.7	8.7

Screening data: PubChem BioAssay, several laboratories
